Measured values reported in ChEMBL document CHEMBL2311311, “Synthesis and in vitro activity of 1,2,4-triazole-ciprofloxacin hybrids against drug-susceptible and drug-resistant bacteria” (Eur J Med Chem, 2013).
≈ marks a conversion by molar mass, not a printed value.

Legend:
Bacillus cereus = assay: Antimicrobial activity against Bacillus cereus ATCC 10876 by broth microdilution method; type: functional
Procedure, shortened: (§1)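 Inocula were saline (0.85% NaCl) suspensions at 0.5 McFarland (150 × 10⁶ CFU/mL). Compounds were first screened by agar dilution on Mueller-Hinton agar, and active ones then went to broth microdilution. MIC is the lowest concentration inhibiting growth. The negative control was medium containing DMSO at the final concentration, without compound.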

Escherichia coli = assay: Antimicrobial activity against Escherichia coli ATCC 25922 by broth microdilution method; type: functional; procedure, shortened: as §1
Bacillus subtilis = assay: Antimicrobial activity against Bacillus subtilis ATCC 6633 by broth microdilution method; type: functional; procedure, shortened: as §1
Pseudomonas aeruginosa [1] = assay: Antimicrobial activity against Pseudomonas aeruginosa ATCC 9027 by broth microdilution method; type: functional; procedure, shortened: as §1
HEK293 = assay: Cytotoxicity against HEK293 cells after 48 hrs by MTT assay; type: cell-based; settings: Homo sapiens, HEK293, 48 h
Procedure, shortened: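 HEK-293 cells were seeded at 3 × 10⁵ cells/well and pre-incubated 24 h at 37 °C under 5% CO₂. Compounds came from 50 mg/mL DMSO stocks diluted in medium with 2% FBS, at final concentrations of 2–500. Exposure was 48 h at 37 °C with MTT formazan read on a plate reader. EC50 is growth inhibition relative to control cells, given as mean ± SD of three independent experiments.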

Micrococcus luteus [2] = assay: Ratio of ciprofloxacin MIC to compound MIC for Micrococcus luteus ATCC 10240 by broth microdilution method; type: functional
Staphylococcus aureus [3] = assay: Antimicrobial activity against Staphylococcus aureus ATCC 25923 by broth microdilution method; type: functional; procedure, shortened: as §1
Staphylococcus aureus [4] = assay: Antimicrobial activity against methicillin-resistant Staphylococcus aureus 14001 by broth microdilution method; type: functional
Procedure, shortened: (§2)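 Inoculum in sterile saline (0.85% NaCl), adjusted to 0.5 McFarland (150 × 10⁶ CFU/mL). Compounds first screened by agar dilution on Mueller-Hinton agar, then titrated by broth microdilution. Medium with DMSO at the final concentration and no compound served as negative control. MIC is the lowest concentration inhibiting growth. MBC is the lowest concentration giving >99.9% reduction in CFU of the initial inoculum.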

Staphylococcus aureus [5] = assay: Ratio of MBC to MIC for methicillin-resistant Staphylococcus aureus 14001 by broth microdilution method; type: functional; procedure, shortened: as §2
Proteus mirabilis = assay: Antimicrobial activity against Proteus mirabilis ATCC 12453 by broth microdilution method; type: functional; procedure, shortened: as §1
[6] = tested on: Staphylococcus epidermidis; assay: Antimicrobial activity against Staphylococcus epidermidis ATCC 12228 by broth microdilution method; type: functional; procedure, shortened: as §1
Micrococcus luteus [7] = assay: Antimicrobial activity against Micrococcus luteus ATCC 10240 by broth microdilution method; type: functional; procedure, shortened: as §1
Pseudomonas aeruginosa [8] = assay: Ratio of ciprofloxacin MIC to compound MIC for Pseudomonas aeruginosa ATCC 9027 by broth microdilution method; type: functional
Staphylococcus aureus [9] = assay: Ratio of ciprofloxacin MIC to compound MIC for Staphylococcus aureus ATCC 25923 by broth microdilution method; type: functional
Staphylococcus aureus [10] = assay: Ratio of ciprofloxacin MIC to compound MIC for methicillin-resistant Staphylococcus aureus 14001 by broth microdilution method; type: functional; procedure, shortened: as §2
Staphylococcus aureus [11] = assay: Ratio of vancomycin MIC to compound MIC for methicillin-resistant Staphylococcus aureus 14001 by broth microdilution method; type: functional; procedure, shortened: as §2
[12] = Selectivity ratio of EC50 for HEK293 cells to MIC for methicillin-resistant Staphylococcus aureus 14001; type: functional
Procedure, shortened: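 HEK-293 cells grown at 37 °C in humidified 5% CO₂ with penicillin and […] streptomycin. Seeded at 3 × 10⁵ cells/well for 24 h. Compounds (50 mg/mL DMSO stock) were diluted in medium with 2% FBS to final 2–500 µg/mL and applied for 48 h at 37 °C. Read-out was MTT formazan. EC50 was taken relative to control-cell growth, mean ± SD of three independent experiments, then divided by the MRSA MIC.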

Row | Compound | MIC (Bacillus cereus) [µM] | MIC (Escherichia coli) [µM] | MIC (Bacillus subtilis) [µM] | MIC (Pseudomonas aeruginosa [1]) [µM] | EC50 (HEK293) [µM] | Ratio (Micrococcus luteus [2]) | MIC (Staphylococcus aureus [3]) [µM] | MBC (Staphylococcus aureus [4]) [µM] | MIC (Staphylococcus aureus [4]) [µM] | Ratio (Staphylococcus aureus [5]) | MIC (Proteus mirabilis) [µM] | MIC [6] [µM] | MIC (Micrococcus luteus [7]) [µM] | Ratio (Pseudomonas aeruginosa [8]) | Ratio (Staphylococcus aureus [9]) | Ratio (Staphylococcus aureus [10]) | Ratio (Staphylococcus aureus [11]) | Ratio [12]
1 | CCn1c(-c2cccc(Cl)c2)nn(CN2CCN(c3cc4c(cc3F)c(=O)c(C(=O)O)cn4C3CC3)CC2)c1=S | 0.2 (≈ 0.117 µg/mL) | 0.051 (≈ 0.0297 µg/mL) | 0.1 (≈ 0.0583 µg/mL) | 0.41 (≈ 0.239 µg/mL) | 39.7 | 7.5 | 0.84 (≈ 0.49 µg/mL) | 0.84 (≈ 0.49 µg/mL) | 0.41 (≈ 0.239 µg/mL) | 2 | 0.051 (≈ 0.0297 µg/mL) | 0.84 (≈ 0.49 µg/mL) | 0.84 (≈ 0.49 µg/mL) |  |  |  |  | 
2 | CCCCn1c(-c2cccc(Cl)c2)nn(CN2CCN(c3cc4c(cc3F)c(=O)c(C(=O)O)cn4C3CC3)CC2)c1=S | 0.39 (≈ 0.238 µg/mL) | 0.098 (≈ 0.0599 µg/mL) | 0.2 (≈ 0.122 µg/mL) | 0.8 (≈ 0.489 µg/mL) |  |  | 3.19 (≈ 1.95 µg/mL) | 1.6 (≈ 0.978 µg/mL) | 1.6 (≈ 0.978 µg/mL) | 1 | 0.098 (≈ 0.0599 µg/mL) | 1.6 (≈ 0.978 µg/mL) | 6.4 (≈ 3.91 µg/mL) |  |  |  |  | 
3 | CCCCCCn1c(-c2cccc(Cl)c2)nn(CN2CCN(c3cc4c(cc3F)c(=O)c(C(=O)O)cn4C3CC3)CC2)c1=S | 0.77 (≈ 0.492 µg/mL) | 0.047 (≈ 0.03 µg/mL) | 0.19 (≈ 0.121 µg/mL) | 0.77 (≈ 0.492 µg/mL) |  |  | 1.53 (≈ 0.978 µg/mL) | 3.05 (≈ 1.95 µg/mL) | 1.53 (≈ 0.978 µg/mL) | 2 | 0.19 (≈ 0.121 µg/mL) | 1.53 (≈ 0.978 µg/mL) | 3.05 (≈ 1.95 µg/mL) |  |  |  |  | 
4 | O=C(O)c1cn(C2CC2)c2cc(N3CCN(Cn4nc(-c5cccc(O)c5)n(-c5cccc([N+](=O)[O-])c5)c4=S)CC3)c(F)cc2c1=O | 0.18 (≈ 0.118 µg/mL) | 0.023 (≈ 0.0151 µg/mL) | 0.18 (≈ 0.118 µg/mL) | 0.18 (≈ 0.118 µg/mL) |  |  | 0.74 (≈ 0.487 µg/mL) | 0.74 (≈ 0.487 µg/mL) | 0.36 (≈ 0.237 µg/mL) | 2 | 0.023 (≈ 0.0151 µg/mL) | 0.74 (≈ 0.487 µg/mL) | 1.49 (≈ 0.98 µg/mL) | 4 |  |  |  | 
5 | O=C(O)c1cn(C2CC2)c2cc(N3CCN(Cn4nc(-c5cccc(O)c5)n(-c5cccc(I)c5)c4=S)CC3)c(F)cc2c1=O | 0.16 (≈ 0.118 µg/mL) | 0.041 (≈ 0.0303 µg/mL) | 0.32 (≈ 0.236 µg/mL) | 0.081 (≈ 0.0598 µg/mL) |  |  | 0.66 (≈ 0.487 µg/mL) | 0.66 (≈ 0.487 µg/mL) | 0.66 (≈ 0.487 µg/mL) | 1 | 0.041 (≈ 0.0303 µg/mL) | 0.66 (≈ 0.487 µg/mL) | 1.33 (≈ 0.982 µg/mL) | 8 |  |  |  | 
6 | O=C(O)c1cn(C2CC2)c2cc(N3CCN(Cn4nc(-c5cccc(O)c5)n(-c5ccc(Cl)cc5Cl)c4=S)CC3)c(F)cc2c1=O | 0.18 (≈ 0.123 µg/mL) | 0.044 (≈ 0.03 µg/mL) | 0.18 (≈ 0.123 µg/mL) | 0.088 (≈ 0.06 µg/mL) |  |  | 0.35 (≈ 0.239 µg/mL) | 0.71 (≈ 0.484 µg/mL) | 0.35 (≈ 0.239 µg/mL) | 2 | 0.022 (≈ 0.015 µg/mL) | 0.35 (≈ 0.239 µg/mL) | 1.44 (≈ 0.981 µg/mL) | 8 | 8.5 |  |  | 
7 | O=C(O)c1cn(C2CC2)c2cc(N3CCN(Cn4nc(-c5cccc(O)c5)n(-c5cc(Cl)cc(Cl)c5)c4=S)CC3)c(F)cc2c1=O | 0.18 (≈ 0.123 µg/mL) | 0.022 (≈ 0.015 µg/mL) | 0.18 (≈ 0.123 µg/mL) | 0.088 (≈ 0.06 µg/mL) | 53 |  | 0.72 (≈ 0.491 µg/mL) | 0.35 (≈ 0.239 µg/mL) | 0.088 (≈ 0.06 µg/mL) | 4 | 0.044 (≈ 0.03 µg/mL) | 0.35 (≈ 0.239 µg/mL) | 1.44 (≈ 0.981 µg/mL) | 8 |  | 17 | 8 | 600
8 | O=C(O)c1cn(C2CC2)c2cc(N3CCN(Cn4ncn(-c5cccc(I)c5)c4=S)CC3)c(F)cc2c1=O | 3.02 (≈ 1.95 µg/mL) | 0.093 (≈ 0.0601 µg/mL) | 0.37 (≈ 0.239 µg/mL) | 1.52 (≈ 0.983 µg/mL) |  |  | 12.1 (≈ 7.81 µg/mL) | 12.1 (≈ 7.81 µg/mL) | 6.05 (≈ 3.91 µg/mL) | 2 | 0.18 (≈ 0.116 µg/mL) | 6.05 (≈ 3.91 µg/mL) | 24.2 (≈ 15.6 µg/mL) |  |  |  |  | 
9 | Cc1nn(CN2CCN(c3cc4c(cc3F)c(=O)c(C(=O)O)cn4C3CC3)CC2)c(=S)n1-c1cccc(I)c1 | 1.48 (≈ 0.978 µg/mL) | 0.36 (≈ 0.238 µg/mL) | 1.48 (≈ 0.978 µg/mL) | 2.95 (≈ 1.95 µg/mL) |  |  | 23.7 (≈ 15.6 µg/mL) | 23.7 (≈ 15.6 µg/mL) | 23.7 (≈ 15.6 µg/mL) | 1 | 0.74 (≈ 0.489 µg/mL) | 23.7 (≈ 15.6 µg/mL) | 94.6 (≈ 62.5 µg/mL) |  |  |  |  | 
10 | CCCc1nn(CN2CCN(c3cc4c(cc3F)c(=O)c(C(=O)O)cn4C3CC3)CC2)c(=S)n1-c1cccc(I)c1 | 22.7 (≈ 15.6 µg/mL) | 0.71 (≈ 0.489 µg/mL) | 5.68 (≈ 3.91 µg/mL) | 22.7 (≈ 15.6 µg/mL) |  |  | 90.8 (≈ 62.5 µg/mL) | 182 (≈ 125 µg/mL) | 182 (≈ 125 µg/mL) | 1 | 2.83 (≈ 1.95 µg/mL) | 90.8 (≈ 62.5 µg/mL) | 182 (≈ 125 µg/mL) |  |  |  |  | 
